In ChEMBL document CHEMBL4130635, “2,4-Diaminoquinazolines as Dual Toll-like Receptor (TLR) 7/8 Modulators for the Treatment of Hepatitis B Virus” (J Med Chem, 2018):
Activity calls are given as the source filed them. The calls are words filed in the database; no cut-off is given here.

Assays:
Cynomolgus monkey [1] = test: Upregulation of Tlr7 expression in cynomolgus monkey plasma at 30 mg/kg, po after 24 hrs by Fluidigm RT-qPCR analysis (reference value: 1.8); type: functional, Macaca fascicularis
[2] = AUC (0 to last) in C57BL/6J mouse liver at 30 mg/kg, po by LC-MS analysis; type: ADME, organism-based; settings: in vivo
In short: (§1)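 Healthy C57BL/6 mice were dosed once by mouth at 0.3, 1, 3, 10 or 30 mg/kg in 20% HP-β-CD, in groups of 15 per dose. Three mice per group were sacrificed at 0.5, 1, 2, 4 or 7 h, and plasma and liver compound levels were measured by LC–MS. Values were rounded to whole numbers.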

Liver [3] = test: Proinflammatory activity in C57BL/6J mouse liver assessed as CXCL-1 levels at 10 mg/kg, po by multiplex assay (reference value: 25 pg/g); type: functional
Cynomolgus monkey [4] = test: Effect on cytokine profile in cynomolgus monkey plasma assessed as IP10 levels at 30 mg/kg, po after 24 hrs by Luminex assay (reference value: 18.5 pg/ml); type: functional, Macaca fascicularis
In short: (§2)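 Healthy cynomolgus monkeys given single oral doses of 1, 3, 9 and 30 mg/kg, with a 2-week wash-out planned between doses. Systemic cytokine levels in plasma were sampled at 0.5, 1, 2, 4, 9 and 24 h postdose.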

Plasma [5] = test: Proinflammatory activity in C57BL/6J mouse plasma assessed as TNFalpha levels at 0.3 mg/kg, po by multiplex assay (reference value: 70 pg/ml); type: functional, organism-based
Plasma [6] = test: Proinflammatory activity in C57BL/6J mouse plasma assessed as IL-1beta levels at 3 mg/kg, po by multiplex assay (reference value: 60 pg/ml); type: functional
[7] = Protein binding in cynomolgus monkey plasma fraction at 5 uM after 4.5 hrs LC-MS/MS-based rapid equilibrium dialysis method; type: ADME, cell-free, Macaca fascicularis; settings: read-out: PPB (converted)
Plasma [8] = test: Anti-inflammatory activity in C57BL/6J mouse plasma assessed as IL-10 levels at 30 mg/kg, po by multiplex assay (reference value: 120 pg/ml); type: functional
In short: (§3)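 Single oral gavage in 20% HP-β-CD to healthy C57BL/6 mice, groups of 15 at 0.3, 1, 3, 10 or 30 mg/kg. Three mice per group sacrificed at 0.5, 1, 2, 4 or 7 h. Plasma and liver cytokines by multiplex, maximum level reported, rounded to nearest multiple of 5.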

[9] = AUC (0 to last) in C57BL/6J mouse liver at 3 mg/kg, po by LC-MS analysis; type: ADME, organism-based; settings: in vivo; in short: as §1
Cynomolgus monkey [10] = test: Induction of IFNalpha levels in cynomolgus monkey plasma at 30 mg/kg, po after 24 hrs by ELISA; type: functional, Macaca fascicularis; in short: as §2
[11] = Cmax in C57BL/6J mouse plasma at 3 mg/kg, po by LC-MS analysis; type: ADME, organism-based; parameters: dose 3 mg/kg, route oral
In short: (§4)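 Healthy C57BL/6 mice, groups of 15, given a single oral dose (0.3, 1, 3, 10 or 30 mg/kg) in 20% HP-β-CD. Blood drawn at 0.5 h. Three mice per group sacrificed at 0.5, 1, 2, 4 or 7 h, and compound in plasma and liver measured by LC−MS. Values rounded to whole numbers.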

[12] = target: T1, TLR7 and TLR8 (Homo sapiens) (UniProt Q9NYK1+Q9NR97); test: Agonist activity at TLR7/8 in human PBMCs co-cultured with primary human hepatocytes infected with HBV genotype C for 12 days assessed as increase in IL-12p40 levels up to 5 uM measured after 42 days
T1 sequence (Q9NR97 whole entry, looked up): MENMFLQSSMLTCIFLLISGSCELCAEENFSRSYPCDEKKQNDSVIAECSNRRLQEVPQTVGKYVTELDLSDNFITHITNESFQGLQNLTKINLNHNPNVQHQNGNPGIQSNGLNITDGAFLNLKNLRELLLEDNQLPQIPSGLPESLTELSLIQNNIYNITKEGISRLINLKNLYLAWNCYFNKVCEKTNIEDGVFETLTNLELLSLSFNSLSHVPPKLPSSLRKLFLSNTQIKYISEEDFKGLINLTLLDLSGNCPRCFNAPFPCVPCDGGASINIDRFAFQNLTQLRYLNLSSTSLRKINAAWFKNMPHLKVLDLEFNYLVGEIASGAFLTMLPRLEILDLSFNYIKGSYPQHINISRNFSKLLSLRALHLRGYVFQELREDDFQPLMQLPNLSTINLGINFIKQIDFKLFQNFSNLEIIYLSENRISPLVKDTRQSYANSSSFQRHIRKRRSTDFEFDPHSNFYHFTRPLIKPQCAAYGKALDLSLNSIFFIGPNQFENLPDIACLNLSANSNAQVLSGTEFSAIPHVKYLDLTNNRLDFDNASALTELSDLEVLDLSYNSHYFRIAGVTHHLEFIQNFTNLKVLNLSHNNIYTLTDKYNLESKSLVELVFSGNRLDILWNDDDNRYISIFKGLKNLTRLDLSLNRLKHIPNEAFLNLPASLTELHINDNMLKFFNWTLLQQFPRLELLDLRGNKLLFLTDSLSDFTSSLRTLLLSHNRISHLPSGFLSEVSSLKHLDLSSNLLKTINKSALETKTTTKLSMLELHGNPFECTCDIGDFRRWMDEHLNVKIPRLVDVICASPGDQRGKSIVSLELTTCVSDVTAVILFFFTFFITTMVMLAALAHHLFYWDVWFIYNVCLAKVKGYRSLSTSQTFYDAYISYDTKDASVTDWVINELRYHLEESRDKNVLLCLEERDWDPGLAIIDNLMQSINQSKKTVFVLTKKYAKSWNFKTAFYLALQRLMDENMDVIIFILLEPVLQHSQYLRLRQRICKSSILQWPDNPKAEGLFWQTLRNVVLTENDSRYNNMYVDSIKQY
T1 sequence (Q9NYK1 whole entry, looked up): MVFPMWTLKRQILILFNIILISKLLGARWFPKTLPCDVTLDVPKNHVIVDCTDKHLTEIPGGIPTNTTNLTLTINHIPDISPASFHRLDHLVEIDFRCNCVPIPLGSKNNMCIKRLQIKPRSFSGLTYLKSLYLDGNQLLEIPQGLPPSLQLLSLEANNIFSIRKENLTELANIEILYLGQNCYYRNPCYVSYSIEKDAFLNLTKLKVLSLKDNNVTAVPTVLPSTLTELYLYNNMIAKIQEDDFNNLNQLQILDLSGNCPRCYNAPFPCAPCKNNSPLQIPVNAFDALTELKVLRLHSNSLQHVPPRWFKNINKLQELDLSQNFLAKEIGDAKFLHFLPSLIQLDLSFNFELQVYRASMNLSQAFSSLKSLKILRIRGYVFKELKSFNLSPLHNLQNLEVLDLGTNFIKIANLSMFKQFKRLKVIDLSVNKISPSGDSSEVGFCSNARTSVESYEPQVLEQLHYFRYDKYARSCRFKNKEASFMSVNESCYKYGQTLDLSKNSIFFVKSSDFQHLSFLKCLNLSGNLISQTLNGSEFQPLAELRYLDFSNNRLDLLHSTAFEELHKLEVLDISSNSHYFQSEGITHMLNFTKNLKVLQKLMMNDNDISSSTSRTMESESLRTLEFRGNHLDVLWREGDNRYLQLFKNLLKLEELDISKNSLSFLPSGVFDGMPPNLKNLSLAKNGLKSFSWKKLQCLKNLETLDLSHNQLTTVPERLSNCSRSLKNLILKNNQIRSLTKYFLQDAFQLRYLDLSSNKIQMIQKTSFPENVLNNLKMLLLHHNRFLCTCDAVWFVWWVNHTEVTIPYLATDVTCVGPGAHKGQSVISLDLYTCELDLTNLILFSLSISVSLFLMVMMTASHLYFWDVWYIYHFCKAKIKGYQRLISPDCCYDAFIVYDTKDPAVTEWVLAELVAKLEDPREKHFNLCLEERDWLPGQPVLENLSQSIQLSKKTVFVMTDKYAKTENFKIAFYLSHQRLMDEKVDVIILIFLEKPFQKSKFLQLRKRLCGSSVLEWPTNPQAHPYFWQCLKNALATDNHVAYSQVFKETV

Plasma [13] = test: Proinflammatory activity in C57BL/6J mouse plasma assessed as IL-1beta levels at 10 mg/kg, po by multiplex assay (reference value: 60 pg/ml); type: functional
[14] = Cmax in C57BL/6J mouse plasma at 1 mg/kg, po by LC-MS analysis; type: ADME, organism-based; parameters: dose 1 mg/kg, route oral; in short: as §4
Liver [15] = test: Effect on cytokine profile in C57BL/6J mouse liver assessed as IL-12p70 levels at 0.3 mg/kg, po by multiplex assay (reference value: 5 pg/g); type: functional, organism-based; in short: as §3
[16] = Intrinsic clearance in rat liver microsomes assessed per mg protein at 1 uM up to 60 mins; type: ADME, microsome; settings: read-out: CLH
Plasma [17] = test: Anti-inflammatory activity in C57BL/6J mouse plasma assessed as IL-10 levels at 3 mg/kg, po by multiplex assay (reference value: 120 pg/ml); type: functional; in short: as §3
[18] = target: T1, TLR7 and TLR8 (Homo sapiens); test: Agonist activity at TLR7/8 in human PBMCs co-cultured with primary human hepatocytes infected with HBV genotype C for 12 days assessed as increase in IL-12p70 levels up to 5 uM measured after 42 days
Cynomolgus monkey [19] = test: Activation of monocytes in cynomolgus monkey plasma assessed as upregulation of MIP1 levels at 3 mg/kg, po after 24 hrs by Luminex assay (reference value: 37 pg/ml); type: functional, Macaca fascicularis
Liver [20] = test: Upregulation of IP-10 mRNA expression levels in C57BL/6J mouse liver at 0.3 mg/kg, po by RT-qPCR analysis (reference value: 1); type: functional
Cynomolgus monkey [21] = test: Activation of monocytes in cynomolgus monkey plasma assessed as upregulation of MCP1 levels at 9 mg/kg, po after 24 hrs by Luminex assay (reference value: 385 pg/ml); type: functional, Macaca fascicularis
Plasma [22] = test: Induction of IFNalpha levels in C57BL/6J mouse plasma at 0.3 mg/kg, po by ELISA; type: functional, organism-based
[23] = target: T1, TLR7 and TLR8 (Homo sapiens); test: Agonist activity at TLR7/8 in human PBMCs co-cultured with primary human hepatocytes infected with HBV genotype C for 12 days assessed as increase in TNFalpha levels up to 5 uM measured after 42 days
Cynomolgus monkey [24] = test: Induction of G-CSF in cynomolgus monkey plasma at 9 mg/kg, po after 24 hrs by Luminex assay (reference value: 85 pg/ml); type: functional, Macaca fascicularis; in short: as §2
Plasma [25] = test: Effect on cytokine profile in C57BL/6J mouse plasma assessed as IL-12p70 levels at 10 mg/kg, po by multiplex assay (reference value: 560 pg/ml); type: functional; in short: as §3
[26] = Protein binding in rat plasma fraction at 5 uM after 4.5 hrs LC-MS/MS-based rapid equilibrium dialysis method; type: ADME, cell-free; settings: read-out: PPB (converted)
Cynomolgus monkey [27] = test: Toxicity in cynomolgus monkey assessed as induction of clinical pathology changes up to 30 mg/kg, po; type: organism-based, Macaca fascicularis; settings: in vivo
Liver [28] = test: Effect on cytokine profile in C57BL/6J mouse liver assessed as IFNgamma levels at 1 mg/kg, po by multiplex assay; type: functional, organism-based; in short: as §3
Liver [29] = test: Effect on cytokine profile in C57BL/6J mouse liver assessed as IFNgamma levels at 30 mg/kg, po by multiplex assay; type: functional; in short: as §3
Cynomolgus monkey [30] = test: Activation of monocytes in cynomolgus monkey plasma assessed as upregulation of MCP1 levels at 1 mg/kg, po after 24 hrs by Luminex assay (reference value: 385 pg/ml); type: functional, Macaca fascicularis
Cynomolgus monkey [31] = test: Effect on cytokine profile in cynomolgus monkey plasma assessed as IL-12P70 levels at 3 mg/kg, po after 24 hrs by Luminex assay (reference value: 2.17 pg/ml); type: functional, organism-based; settings: Macaca fascicularis; in short: as §2
[32] = Stability in human hepatocytes assessed compound turnover at 1 uM after 60 mins; type: ADME, cell-based, Hepatocyte; settings: read-out: Drug metabolism
Plasma [33] = test: Proinflammatory activity in C57BL/6J mouse plasma assessed as TNFalpha levels at 30 mg/kg, po by multiplex assay (reference value: 70 pg/ml); type: functional

CCC[C@@H](CCO)Nc1nc(N)nc2c(F)cccc12
fold change (FC) (Cynomolgus monkey [1]): 4.2
AUClast [2]: 7160 ng·h/g
Activity (Liver [3]): 48485 pg/g
Activity (Cynomolgus monkey [4]): 8195 pg/mL
Activity (Plasma [5]): Below limit of detection
Activity (Plasma [6]): 40 pg/mL
fraction unbound at 4.5 h, 5 µM [7]: 0.46
Activity (Plasma [8]): 5170 pg/mL
AUClast [9]: 362 ng·h/g
Activity (Cynomolgus monkey [10]): >51200 pg/mL
Cmax [11]: 22 ng/mL
Activity [12]: Active
Activity (Plasma [13]): 55 pg/mL
Cmax [14]: 9 ng/mL
Activity (Liver [15]): Below limit of detection
microsomal CLint at 1 µM [16]: 24 µL/min/mg
Activity (Plasma [17]): 1115 pg/mL
Activity [18]: Active
Activity (Cynomolgus monkey [19]): 85 pg/mL
fold change (FC) (Liver [20]): 35
Activity (Cynomolgus monkey [21]): 8890 pg/mL
Activity (Plasma [22]): Below limit of detection
Activity [23]: Active
Activity (Cynomolgus monkey [24]): 825 pg/mL
Activity (Plasma [25]): 630 pg/mL
fraction unbound at 4.5 h, 5 µM [26]: 0.47
Activity (Cynomolgus monkey [27]): Non-Toxic
Activity (Liver [28]): Below limit of detection
Activity (Liver [29]): 700 pg/g
Activity (Cynomolgus monkey [30]): 2820 pg/mL
Activity (Cynomolgus monkey [31]): Below limit of detection
metabolised at 1 h, 1 µM [32]: 35%
Activity (Plasma [33]): >10000 pg/mL
